Data: ChEMBL document CHEMBL1275449, “Potent in vitro antifungal activities of naturally occurring acetylenic acids” (Antimicrob Agents Chemother, 2008)
≈ marks a conversion by molar mass, not a printed value.

How the values were obtained:
[1] = system: Trichophyton mentagrophytes; assay: Antifungal activity against Trichophyton mentagrophytes ATCC 9533 by CLSI method; assay type: functional, organism-based
Summary of the method: (§1)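 Growth scraped from 1- to 6-week-old potato dextrose slants and filtered through Miracloth. Diluted in 5% Alamar blue-RPMI 1640 (MOPS pH 7.0) to 2.7 × 10⁴ CFU/ml. Eleven twofold dilutions in duplicate. Fluorescence at 544 nm excitation/590 nm emission read before and after 35°C, 5 days. IC50 fitted from percent growth. MIC taken as no detectable growth; MFC from clear or blue wells plated on PD agar.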

Pichia kudriavzevii = assay: Antifungal activity against Candida krusei ATCC 6258 after 48 hrs by CLSI method; assay type: functional, organism-based; conditions: ATCC 6258, 48 h
Summary of the method: (§2)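 Candida inocula came from 24–72-h SD agar colonies suspended in saline. They were diluted by OD630 standard curve into RPMI 1640 (0.2% dextrose, 0.03% glutamine, 0.165 M MOPS, pH 7.0) to 1.5 × 10³ CFU/ml. Compounds were run as 11 twofold dilutions in 20% DMSO-saline, in duplicate, at 35°C for 48 h, with OD530 read before and after. Percent growth at the top concentration, IC50, MIC, and MFC (SD agar plating) were derived.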

SK-MEL = assay: Cytotoxicity against human SK-MEL cells up to 32 uM by neutral red method; assay type: cell-based
Summary of the method: (§3)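 Neutral red uptake cytotoxicity, top concentration 32 μM.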

Aspergillus fumigatus [2] = assay: Antifungal activity against Aspergillus fumigatus ATCC 204305 after 48 h by CLSI method; conditions: ATCC 204305, 48 h
Aspergillus fumigatus [3] = assay: Antifungal activity against Aspergillus fumigatus ATCC 90906 after 48 h by CLSI method; conditions: ATCC 90906, 48 h
Candida parapsilosis = assay: Antifungal activity against Candida parapsilosis ATCC 22019 after 48 hrs by CLSI method; assay type: functional, organism-based; conditions: Lodderomyces parapsilosis, ATCC 22019, 48 h
Summary of the method: (§4)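 Yeast suspensions made from 3-5 colonies off 24-72 h SD agar plates in saline. They were diluted by OD630 standard curve in RPMI 1640 (0.2% dextrose, 0.03% glutamine, 0.165 M MOPS, pH 7.0) to 1.5 × 10³ CFU/ml. Twofold dilutions (11 concentrations, 20% DMSO-saline) run in duplicate. OD530 read before and after 35°C, 48 h. Line values are top test concentrations; no-growth endpoints give MIC/MFC.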

Candida albicans [4] = assay: Antifungal activity against Candida albicans ATCC 200955 after 48 hrs by CLSI method; assay type: functional, organism-based; conditions: ATCC 200955, 48 h
Summary of the method: (§5)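 CLSI broth microdilution. Colonies from 24–72 h SD agar suspended in saline and sized by OD630 standard curve. Inoculum 1.5 × 10³ CFU/ml (final) in RPMI 1640 (0.2% dextrose, 0.03% glutamine, 0.165 M MOPS, pH 7.0). Twofold dilutions (11 levels) from 20% DMSO-saline, in duplicate. 35°C for 48 h, OD530 read before and after. IC50 fitted from % growth. MIC: no detectable growth. MFC: subculture onto SD agar.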

BT-549 = assay: Cytotoxicity against human BT549 cells up to 32 uM by neutral red method; assay type: cell-based; summary of the method: as §3
Candida albicans [5] = assay: Antifungal activity against Fluconazole resistant Candida albicans clinical isolate 1 after 48 hrs by CLSI method; assay type: functional, organism-based; summary of the method: as §5
Candida albicans [6] = assay: Antifungal activity against Candida albicans ATCC 60193 after 48 hrs by CLSI method; assay type: functional, organism-based; conditions: ATCC 60193, 48 h; summary of the method: as §5
Candida albicans [7] = assay: Antifungal activity against Candida albicans ATCC 14053 after 48 hrs by CLSI method; assay type: functional, organism-based; conditions: ATCC 14053, 48 h; summary of the method: as §5
Candida tropicalis = assay: Antifungal activity against Candida tropicalis ATCC 750 after 48 hrs by CLSI method; assay type: functional, organism-based; conditions: ATCC 750, 48 h; summary of the method: as §4
Candida albicans [8] = assay: Antifungal activity against Candida albicans ATCC 32354 after 48 hrs by CLSI method; assay type: functional, organism-based; conditions: ATCC 32354, 48 h; summary of the method: as §5
[9] = system: Trichophyton mentagrophytes; assay: Antifungal activity against Trichophyton mentagrophytes ATCC MYA-4439 by CLSI method; assay type: functional, organism-based; summary of the method: as §1
Trichophyton rubrum [10] = assay: Antifungal activity against Trichophyton rubrum ATCC 10218 by CLSI method; assay type: functional, organism-based; summary of the method: as §1
LLC-PK1 = assay: Cytotoxicity against pig LLC-PK1 cells up to 32 uM by neutral red method; assay type: cell-based, Sus scrofa; summary of the method: as §3
Cryptococcus neoformans [11] = assay: Antifungal activity against Cryptococcus neoformans ATCC 90113 after 72 hrs by CLSI method; assay type: functional, organism-based; conditions: ATCC 90113, 72 h
Summary of the method: (§6)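 SD broth replaced RPMI because growth in RPMI was poor; other CLSI conditions were kept. Inoculum was 1.5 × 10³ CFU/ml from colonies on SD agar, checked by plating. Twofold serial dilutions (11 concentrations) in 20% DMSO-saline were tested in duplicate. OD530 was read before and after incubation at 35°C for 72 h. Percent growth gave IC50; the MIC is the lowest concentration with no detectable growth.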

Vero = assay: Cytotoxicity against African green monkey Vero cells up to 32 uM by neutral red method; assay type: cell-based; conditions: chlorocebus sabaeus; summary of the method: as §3
Trichophyton rubrum [12] = assay: Antifungal activity against Trichophyton rubrum ATCC MYA-4438 by CLSI method; assay type: functional, organism-based; summary of the method: as §1
Candida albicans [13] = assay: Antifungal activity against Candida albicans ATCC 90028 after 48 hrs by CLSI method; assay type: functional, organism-based; conditions: ATCC 90028, 48 h; summary of the method: as §5
Candida albicans [14] = assay: Antifungal activity against Fluconazole resistant Candida albicans clinical isolate 17 after 48 hrs by CLSI method; assay type: functional, organism-based; summary of the method: as §5
KB = assay: Cytotoxicity against human KB cells up to 32 uM by neutral red method; assay type: cell-based; summary of the method: as §3
SK-OV-3 = assay: Cytotoxicity against human SKOV3 cells up to 32 uM by neutral red method; assay type: cell-based; summary of the method: as §3
Aspergillus flavus = assay: Antifungal activity against Aspergillus flavus ATCC 204304 after 48 h by CLSI method; conditions: ATCC 204304, 48 h
Aspergillus niger = assay: Antifungal activity against Aspergillus niger ATCC 16404 after 48 h by CLSI method; conditions: ATCC 16404, 48 h
Nakaseomyces glabratus = assay: Antifungal activity against Candida glabrata ATCC 90030 after 48 hrs by CLSI methodCandida glabrata; assay type: functional, organism-based; conditions: ATCC 90030, 48 h; summary of the method: as §2
Cryptococcus neoformans [15] = assay: Antifungal activity against Cryptococcus neoformans ATCC 66031 after 72 hrs by CLSI method; assay type: functional, organism-based; conditions: ATCC 66031, 72 h; summary of the method: as §6

CCCCCC#CCC#CCC#CCC#CCCCC(=O)O
IC50 [1]: 14.2 µM | MIC [1]: 21.1 µM (≈ 6.25 µg/mL) | IC50 (Pichia kudriavzevii): > 169000 nM | Activity (SK-MEL): Non-toxic | IC50 (Aspergillus fumigatus [2]): 10 µM | MIC (Aspergillus fumigatus [2]): 84.5 µM (≈ 25 µg/mL) | IC50 (Aspergillus fumigatus [3]): 13.3 µM | MIC (Aspergillus fumigatus [3]): 84.5 µM (≈ 25 µg/mL) | IC50 (Candida parapsilosis): 5400 nM | MIC (Candida parapsilosis): 63.3 µM (≈ 18.8 µg/mL) | IC50 (Candida albicans [4]): 2000 nM | MFC (Candida albicans [4]): 21.1 µM (≈ 6.25 µg/mL) | MIC (Candida albicans [4]): 5.3 µM (≈ 1.57 µg/mL) | Activity (BT-549): Non-toxic | IC50 (Candida albicans [5]): 1700 nM | MIC (Candida albicans [5]): 42.2 µM (≈ 12.5 µg/mL) | IC50 (Candida albicans [6]): 4500 nM | MIC (Candida albicans [6]): 63.3 µM (≈ 18.8 µg/mL) | IC50 (Candida albicans [7]): 8.1 µM | MIC (Candida albicans [7]): 63.3 µM (≈ 18.8 µg/mL) | IC50 (Candida tropicalis): 27.7 µM | IC50 (Candida albicans [8]): 4000 nM | MIC (Candida albicans [8]): 31.7 µM (≈ 9.4 µg/mL) | IC50 [9]: 6.7 µM | MIC [9]: 31.7 µM (≈ 9.4 µg/mL) | IC50 (Trichophyton rubrum [10]): 8.4 µM | MIC (Trichophyton rubrum [10]): 15.8 µM (≈ 4.68 µg/mL) | Activity (LLC-PK1): Non-toxic | IC50 (Cryptococcus neoformans [11]): > 169000 nM | Activity (Vero): Non-toxic | IC50 (Trichophyton rubrum [12]): 2900 nM | MIC (Trichophyton rubrum [12]): 31.7 µM (≈ 9.4 µg/mL) | IC50 (Candida albicans [13]): 5 µM | MIC (Candida albicans [13]): 42.2 µM (≈ 12.5 µg/mL) | IC50 (Candida albicans [14]): 3500 nM | MIC (Candida albicans [14]): 42.2 µM (≈ 12.5 µg/mL) | Activity (KB): Non-toxic | Activity (SK-OV-3): Non-toxic | IC50 (Aspergillus flavus): > 169000 nM | IC50 (Aspergillus niger): 100 µM

CC(=O)N1CCN(c2ccc(OCC3COC(Cn4ccnc4)(c4ccc(Cl)cc4Cl)O3)cc2)CC1 (stereo not drawn) [KETOCONAZOLE]
IC50 [1]: 0.2 µM | MIC [1]: 0.4 µM (≈ 0.213 µg/mL) | IC50 (Pichia kudriavzevii): 400 nM | MIC (Pichia kudriavzevii): 1.1 µM (≈ 0.585 µg/mL) | IC50 (Aspergillus fumigatus [2]): 2.7 µM | MIC (Aspergillus fumigatus [2]): 4.7 µM (≈ 2.5 µg/mL) | IC50 (Aspergillus fumigatus [3]): 3.2 µM | MIC (Aspergillus fumigatus [3]): 7.1 µM (≈ 3.77 µg/mL) | IC50 (Nakaseomyces glabratus): 700 nM | MIC (Nakaseomyces glabratus): 4.7 µM (≈ 2.5 µg/mL) | IC50 (Candida parapsilosis): 40 nM | MIC (Candida parapsilosis): 0.13 µM (≈ 0.0691 µg/mL) | IC50 (Candida albicans [4]): < 10 nM | MIC (Candida albicans [4]): 0.01 µM (≈ 0.00531 µg/mL) | IC50 (Candida albicans [5]): < 10 nM | MIC (Candida albicans [5]): 0.1 µM (≈ 0.0531 µg/mL) | IC50 (Candida albicans [6]): 10 nM | MIC (Candida albicans [6]): 0.02 µM (≈ 0.0106 µg/mL) | IC50 (Candida albicans [7]): 0.01 µM | MIC (Candida albicans [7]): 0.02 µM (≈ 0.0106 µg/mL) | IC50 (Candida tropicalis): 0.04 µM | MIC (Candida tropicalis): 0.19 µM (≈ 0.101 µg/mL) | IC50 (Candida albicans [8]): 10 nM | MIC (Candida albicans [8]): 0.03 µM (≈ 0.0159 µg/mL) | IC50 [9]: 0.1 µM | MIC [9]: 0.7 µM (≈ 0.372 µg/mL) | IC50 (Trichophyton rubrum [10]): 0.02 µM | MIC (Trichophyton rubrum [10]): 0.04 µM (≈ 0.0213 µg/mL) | IC50 (Cryptococcus neoformans [11]): 100 nM | MFC (Cryptococcus neoformans [11]): 1.2 µM (≈ 0.638 µg/mL) | MIC (Cryptococcus neoformans [11]): 0.3 µM (≈ 0.159 µg/mL) | IC50 (Trichophyton rubrum [12]): 10 nM | MIC (Trichophyton rubrum [12]): 0.08 µM (≈ 0.0425 µg/mL) | IC50 (Candida albicans [13]): < 0.01 µM | MIC (Candida albicans [13]): 0.01 µM (≈ 0.00531 µg/mL) | IC50 (Candida albicans [14]): 300 nM | IC50 (Aspergillus flavus): 2800 nM | MIC (Aspergillus flavus): 4.7 µM (≈ 2.5 µg/mL) | IC50 (Aspergillus niger): 6 µM | MIC (Aspergillus niger): 9.4 µM (≈ 5 µg/mL) | IC50 (Cryptococcus neoformans [15]): 20 nM | MFC (Cryptococcus neoformans [15]): 0.59 µM (≈ 0.314 µg/mL) | MIC (Cryptococcus neoformans [15]): 0.15 µM (≈ 0.0797 µg/mL)
